# Measured values published in ChEMBL document CHEMBL1933059, “Imidazo [4,5f][1,10] phenanthroline derivatives as inhibitor of c-myc gene expression in A549 cells via NF-κB pathway” (Bioorg Med Chem Lett, 2012).
# Assays:
# A549 [1] = assay: Cytotoxicity against human A549 cells after 72 hrs by MTT assay; assay type: functional, cell-based; conditions: A549, 72 h
# Summary of the method: (§1)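 MTT growth-inhibition assay; IC50 values given as mean ± SD of triplicates.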
# A-375 = assay: Cytotoxicity against human A375 cells after 72 hrs by MTT assay; assay type: functional, cell-based; conditions: A-375, 72 h; summary of the method: as §1
# Bel-7402 = assay: Cytotoxicity against human Bel7402 cells after 72 hrs by MTT assay; assay type: functional, cell-based; conditions: Bel-7402, 72 h; summary of the method: as §1
# HepG2 = assay: Cytotoxicity against human HepG2 cells after 72 hrs by MTT assay; assay type: functional, cell-based; conditions: HepG2, 72 h; summary of the method: as §1
# [2] = Cytotoxicity against human HO8910 cells after 72 hrs by MTT assay; assay type: functional, cell-based; conditions: HO-8910, 72 h; summary of the method: as §1
# [3] = Cytotoxicity against human CNE1 cells after 72 hrs by MTT assay; assay type: functional, cell-based; conditions: CNE; summary of the method: as §1
# A549 [4] = assay: Induction of apoptosis in human A549 cells at 1 uM after 24 hrs by annexinV-propidium iodide staining-based flow cytometric analysis (reference value: 10.81%); assay type: functional
# A549 [5] = assay: Induction of apoptosis in human A549 cells at 2.5 uM after 24 hrs by annexinV-propidium iodide staining-based flow cytometric analysis (reference value: 10.81%); assay type: functional
# A549 [6] = assay: Induction of apoptosis in human A549 cells at 5 uM after 24 hrs by annexinV-propidium iodide staining-based flow cytometric analysis (reference value: 10.81%); assay type: functional
# A549 [7] = assay: Induction of IkappaBalpha protein expression in human A549 cells after 24 hrs by Western blot analysis; assay type: functional, cell-based
# Summary of the method: (§2)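 A549 cells treated at 1, 2.5 and 5 μM. Timepoints: IκBα 24 h, p65 24 h, c-myc 24 and 48 h. Total cell lysates resolved on 10% polyacrylamide gels and immunoblotted with protein-specific antibodies. β-actin and GAPDH serve as internal controls. Mean ± SD of triplicates.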
# A549 [8] = assay: Inhibition of NFkappa B in human A549 cells assessed as decrease in c-myc protein expression after 24 to 48 hrs by Western blot analysis; assay type: cell-based; summary of the method: as §2
# A549 [9] = assay: Inhibition of NFkappa B in human A549 cells assessed as decrease in c-myc protein expression at 1 to 5 uM by Western blot analysis; assay type: cell-based; conditions: TDE = time-dependent effect; summary of the method: as §2
# A549 [10] = assay: Inhibition of NFkappa B in human A549 cells assessed as down regulation of NF-kappaB p65 protein expression after 24 hrs by Western blot analysis; assay type: cell-based; summary of the method: as §2
# A549 [11] = assay: Inhibition of NFkappa B in human A549 cells assessed as down regulation of NF-kappaB p65 protein expression at 1 to 5 uM by Western blot analysis; assay type: cell-based; conditions: TDE = time-dependent effect; summary of the method: as §2
# A549 [12] = assay: Down regulation of c-myc gene expression in human A549 cells after 24 to 48 hrs by qRT-PCR analysis; assay type: functional, cell-based
compound,measurement,setting,value
Fc1ccc(-c2nc3c4cccnc4c4ncccc4c3[nH]2)cc1,IC50,A549 [1],1090 nM
CCCOc1ccc(-c2nc3c4cccnc4c4ncccc4c3[nH]2)cc1,IC50,A549 [1],18000 nM
Brc1ccc(-c2nc3c4cccnc4c4ncccc4c3[nH]2)cc1,IC50,A549 [1],850 nM
same,IC50,A-375,980 nM
same,IC50,Bel-7402,5800 nM
same,IC50,HepG2,4300 nM
same,IC50,[2],1560 nM
same,IC50,[3],1200 nM
same,Activity,A549 [4],35.26%
same,Activity,A549 [5],43.26%
same,Activity,A549 [6],50.94%
same,Activity,A549 [7],Dose-dependent effect
same,inhibition,A549 [8],Dose-dependent effect
same,inhibition,A549 [9],tde
same,inhibition,A549 [10],Dose-dependent effect
same,inhibition,A549 [11],tde
same,Activity,A549 [12],Dose-dependent effect
CCCCOc1ccc(-c2nc3c4cccnc4c4ncccc4c3[nH]2)cc1,IC50,A549 [1],35500 nM
Cc1ccc(-c2nc3c4cccnc4c4ncccc4c3[nH]2)cc1,IC50,A549 [1],1330 nM
Clc1ccc(-c2nc3c4cccnc4c4ncccc4c3[nH]2)cc1,IC50,A549 [1],1060 nM
CCOc1ccc(-c2nc3c4cccnc4c4ncccc4c3[nH]2)cc1,IC50,A549 [1],1960 nM
CC(C)Oc1ccc(-c2nc3c4cccnc4c4ncccc4c3[nH]2)cc1,IC50,A549 [1],31900 nM
FC(F)(F)c1ccc(-c2nc3c4cccnc4c4ncccc4c3[nH]2)cc1,IC50,A549 [1],1730 nM
COc1ccc(-c2nc3c4cccnc4c4ncccc4c3[nH]2)cc1,IC50,A549 [1],1360 nM
